≈ marks a conversion by molar mass, not a printed value.
Columns and labels:
Cryptococcus neoformans = experiment: Antifungal activity against Cryptococcus neoformans after 48 hrs by broth microdilution technique; type: functional
Summary of the method: (§1)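 Broth microdilution MIC per NCCLS guidelines in RPMI 1640 buffered with MOPS; starting inoculum of test culture 1–5 × 10³ CFU/mL.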

Aspergillus fumigatus = experiment: Antifungal activity against Aspergillus fumigatus after 48 hrs by broth microdilution technique; type: functional; summary of the method: as §1
Trichomonas vaginalis = experiment: Antitrichomonal activity against Trichomonas vaginalis after 48 hrs by trypan blue exclusion assay; type: functional
Summary of the method: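 Trophozoites in TYM medium; stock solutions serially diluted in TYM to concentrations up to 0.1 mg/mL, DMSO/TYM as vehicle control. Parasites added, incubated anaerobically at 37 °C, viability checked by trypan blue exclusion under microscope (200×) from 3 to 48 h. MIC = lowest concentration with all cells dead at 48 h. Metronidazole reference; run three times.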

Candida albicans = experiment: Antifungal activity against Candida albicans after 48 hrs by broth microdilution technique; type: functional; summary of the method: as §1
[1] = tested on: Trichophyton mentagrophytes; experiment: Antifungal activity against Trichophyton mentagrophytes after 48 hrs by broth microdilution technique; type: functional; summary of the method: as §1
Candida parapsilosis = experiment: Antifungal activity against Candida parapsilosis after 48 hrs by broth microdilution technique; type: functional; details: Lodderomyces parapsilosis; summary of the method: as §1
HeLa = experiment: Cytotoxicity against human HeLa cells at 200 ug/ml after 24 hrs by MTT assay; type: cell-based
Summary of the method: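 HeLa cells seeded at 5.0 × 10⁴ per well in DMEM with 10% FCS, 24 h at 37 °C in 5% CO₂; medium replaced with fresh medium containing test dilutions, 10% DMSO vehicle in control wells. After a further 24 h, MTT added; formazan dissolved in DMSO, OD read at 540 nm. Mean ± SE of 3 estimations.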

Spermatozoa = experiment: Sperimcidal activity against human spermatozoa assessed as sperm motility at 1 % drug solution%; type: functional
Summary of the method: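 Drop of sperm–compound mixture placed on slide under cover glass, examined by phase contrast microscopy in five fields; percentage of motile spermatozoa scored visually within 30–40 s. N-9 as reference control; some compounds tested as D-(-)-tartrate salts.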

Sporothrix schenckii = experiment: Antifungal activity against Sporothrix schenckii after 48 hrs by broth microdilution technique; type: functional; summary of the method: as §1

| Compound | MIC (Cryptococcus neoformans) [µg/mL] | MIC (Aspergillus fumigatus) [µg/mL] | MIC (Trichomonas vaginalis) [µM] | MIC (Candida albicans) [µg/mL] | MIC [1] [µg/mL] | MIC (Candida parapsilosis) [µg/mL] | Activity (HeLa) | Activity (Spermatozoa) [%] | MIC (Sporothrix schenckii) [µg/mL] |
| --- | --- | --- | --- | --- | --- | --- | --- | --- | --- |
| Cc1ncc([N+](=O)[O-])n1CCOC(=O)CCN1CCN(c2ccc([N+](=O)[O-])cc2)CC1 | > 50 | > 50 | 1.45 (≈ 0.627 µg/mL) | > 50 | 50 (≈ 116 µM) | > 50 | Non-toxic | 82.35 | > 50 |
| Cc1ncc([N+](=O)[O-])n1CCOC(=O)CCn1ccnc1[N+](=O)[O-] | > 50 | > 50 | 9.25 (≈ 3.13 µg/mL) | > 50 | 50 (≈ 148 µM) | > 50 | Non-toxic | 100 | > 50 |
| Cc1ncc([N+](=O)[O-])n1CCSC(=S)N1CCCCC1 | > 50 | > 50 | 1 (≈ 0.314 µg/mL) | > 50 | 50 (≈ 159 µM) | > 50 | Non-toxic | 70.59 | 25 (≈ 79.5 µM) |
| Cc1ncc([N+](=O)[O-])n1CCCl | 50 (≈ 264 µM) | > 50 | 6.6 (≈ 1.25 µg/mL) | > 50 | > 50 | > 50 |  | 58.82 | 50 (≈ 264 µM) |
| Cc1ncc([N+](=O)[O-])n1CCn1ccnc1 | > 50 | > 50 | 14.1 (≈ 3.13 µg/mL) | 25 (≈ 113 µM) | > 50 | > 50 | Non-toxic | 92.36 | 50 (≈ 226 µM) |
| CS(=O)(=O)[O-].Cc1ncc([N+](=O)[O-])n1CC[n+]1ccccc1 | > 50 | > 50 | 9.53 | > 50 | > 50 | > 50 | Non-toxic | 85.09 | > 50 |
| Cc1ncc([N+](=O)[O-])n1CCOC(=O)CCn1c([N+](=O)[O-])cnc1C | > 50 | > 50 | 20.6 (≈ 7.26 µg/mL) | > 50 | 50 (≈ 142 µM) | > 50 | Non-toxic | 88.24 | > 50 |
| Cc1ncc([N+](=O)[O-])n1CCOC(=O)CCn1nnc2ccccc21 | > 50 | > 50 | 27.6 (≈ 9.51 µg/mL) | > 50 | 50 (≈ 145 µM) | > 50 | Non-toxic | 95.734 | > 50 |
| CC(=O)OCCn1c([N+](=O)[O-])cnc1C | > 50 | > 50 | 23.5 (≈ 5 µg/mL) | > 50 | > 50 | > 50 |  | 82.35 | > 50 |
| Cc1ncc([N+](=O)[O-])n1CCSC(=S)N1CCN(c2ncccn2)CC1 | > 50 | > 50 | 25.4 (≈ 10 µg/mL) | > 50 | 50 (≈ 127 µM) | > 50 | Non-toxic | 94.12 | > 50 |
| Cc1ncc([N+](=O)[O-])n1CCOC(=O)CCn1cncn1 | > 50 | > 50 | 21.3 (≈ 6.26 µg/mL) | > 50 | 50 (≈ 170 µM) | > 50 | Non-toxic | 100 | > 50 |
| Cc1ncc([N+](=O)[O-])n1CCOC(=O)CCn1ccnc1 | > 50 | > 50 | 10.7 (≈ 3.13 µg/mL) | > 50 | 50 (≈ 170 µM) | > 50 | Non-toxic | 100 | > 50 |
| OC(Cn1cncn1)(Cn1cncn1)c1ccc(F)cc1F [FLUCONAZOLE] | 1 (≈ 3.27 µM) | 2 (≈ 6.53 µM) |  | 0.5 (≈ 1.63 µM) | 1 (≈ 3.27 µM) | 1 (≈ 3.27 µM) | Non-toxic |  | 2 (≈ 6.53 µM) |
| Cc1ncc([N+](=O)[O-])n1CCSC(=S)N1CCOCC1 | > 50 | > 50 | 1.98 (≈ 0.626 µg/mL) | > 50 | 50 (≈ 158 µM) | > 50 | Non-toxic | 70.59 | 50 (≈ 158 µM) |
| Cc1ncc([N+](=O)[O-])n1CCOC(=O)CCl | > 50 | > 50 | 10.1 (≈ 2.5 µg/mL) | > 50 | 25 (≈ 101 µM) | > 50 |  | 98.37 | > 50 |
| Cc1ncc([N+](=O)[O-])n1CCOC(=S)[S-].[Na+] [METRONIDAZOLE XANTHATE] | > 50 | > 50 | 112 | > 50 | > 50 | > 50 | Non-toxic | 90.24 | > 50 |
| CCCCCCCCCc1ccc(OCCOCCOCCOCCOCCOCCOCCOCCOCCO)cc1 [NONOXYNOL 9] |  |  | 60.8 (≈ 37.5 µg/mL) | > 50 |  | 50 (≈ 81.1 µM) |  | 0 |  |
| Cc1ncc([N+](=O)[O-])n1CCOS(C)(=O)=O | > 50 | > 50 | 5.02 (≈ 1.25 µg/mL) | > 50 | > 50 | > 50 |  | 94.12 | 50 (≈ 201 µM) |
| Cc1ncc([N+](=O)[O-])n1CCOC(=O)CCN1CCN(c2ccc(F)cc2)CC1 | > 50 | > 50 | 1.54 (≈ 0.624 µg/mL) | > 50 | 50 (≈ 123 µM) | > 50 | Non-toxic | 88.24 | > 50 |
| Cc1ncc([N+](=O)[O-])n1CCSC(=S)N1CCN(c2ccc([N+](=O)[O-])cc2)CC1 | > 50 | > 50 | 2.87 (≈ 1.25 µg/mL) | > 50 | > 50 | > 50 | Non-toxic | 41.18 | > 50 |
| C=CC(=O)OCCn1c([N+](=O)[O-])cnc1C | 50 (≈ 222 µM) | > 50 | 42.2 (≈ 9.51 µg/mL) | > 50 | 50 (≈ 222 µM) | > 50 | Non-toxic | 70.59 | 50 (≈ 222 µM) |
| CCN(CC)C(=S)SCCn1c([N+](=O)[O-])cnc1C | 50 (≈ 165 µM) | > 50 | 1.03 (≈ 0.311 µg/mL) | 50 (≈ 165 µM) | 25 (≈ 82.7 µM) | > 50 | Non-toxic | 100 | 25 (≈ 82.7 µM) |
| Cc1ncc([N+](=O)[O-])n1CCO [METRONIDAZOLE] |  |  | 11.7 (≈ 2 µg/mL) |  |  |  | Non-toxic | 100 |  |

Source: ChEMBL document CHEMBL1153733, “Imidazole derivatives as possible microbicides with dual protection” (Eur J Med Chem, 2010)
